Measurements from ChEMBL document CHEMBL4364248, “Discovery of 1,2,4-oxadiazole-Containing hydroxamic acid derivatives as histone deacetylase inhibitors potential application in cancer therapy” (Eur J Med Chem, 2019).

What was measured:
Histone deacetylase 2 = Histone deacetylase 2 (Homo sapiens, UniProt Q92769); test: Inhibition of recombinant full length human HDAC2 expressed in sf9 insect cells using Ac-peptide-AMC as substrate after 1 hr by fluorescence assay; type: cell-based
Histone deacetylase 4 = Histone deacetylase 4 (Homo sapiens, UniProt P56524); test: Inhibition of recombinant full length human HDAC4 expressed in sf9 insect cells using Ac-peptide-AMC as substrate after 1 hr by fluorescence assay
Histone deacetylase 11 = Histone deacetylase 11 (Homo sapiens, UniProt Q96DB2); test: Inhibition of recombinant full length human HDAC11 expressed in baculovirus infected Sf9 cells using Ac-peptide-AMC as substrate after 1 hr by fluorescence assay
SK-OV-3 = test: Antiproliferative activity against human SKOV3 cells after 72 hrs by MTT assay; type: functional, cell-based; settings: SK-OV-3, 72 h
HepG2 = test: Antiproliferative activity against human HepG2 cells after 72 hrs by MTT assay; type: functional, cell-based; settings: HepG2, 72 h
RPMI-8226 = test: Antiproliferative activity against human RPMI8226 cells after 72 hrs by MTT assay; type: functional, cell-based; settings: RPMI-8226, 72 h
JeKo-1 [1] = test: Cell cycle arrest in human JeKo1 cells assessed as accumulation at G1 phase at 10 nM after 24 hrs by propidium iodide staining based flow cytometric analysis (reference value: 63.16 %); type: functional
JeKo-1 [2] = test: Cell cycle arrest in human JeKo1 cells assessed as accumulation at G2/M phase at 100 nM after 24 hrs by propidium iodide staining based flow cytometric analysis (reference value: 10.71 %); type: functional
JeKo-1 [3] = test: Induction of apoptosis in human JeKo1 cells assessed as late apoptotic cells at 10 nM after 48 hrs by annexin V-FITC/propidium iodide staining-based flow cytometric method (reference value: 3.07 %); type: functional
In short: (§1)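 Jeko-1 cells were grown in RPMI-1640 with 10% FBS at 37 °C under 5% CO2. They were exposed to 0, 10, 100 or 1000 nM for 48 h, then apoptosis induction was analysed.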

JeKo-1 [4] = test: Induction of apoptosis in human JeKo1 cells assessed as necrotic cells at 10 nM after 48 hrs by annexin V-FITC/propidium iodide staining-based flow cytometric method (reference value: 2.03 %); type: functional; in short: as §1
JeKo-1 [5] = test: Induction of apoptosis in human JeKo1 cells assessed as viable cells at 100 nM after 48 hrs by annexin V-FITC/propidium iodide staining-based flow cytometric method (reference value: 91.6 %); type: functional; settings: JeKo-1, 48 h, read-out: Activity; in short: as §1
JeKo-1 [6] = test: Induction of apoptosis in human JeKo1 cells assessed as viable cells at 1000 nM after 48 hrs by annexin V-FITC/propidium iodide staining-based flow cytometric method (reference value: 91.6 %); type: functional; settings: JeKo-1, 48 h, read-out: Activity; in short: as §1
[7] = AUC ( 0 to t) in Sprague-Dawley rat at 5 mg/kg, iv measured upto 24 hrs by LC-MS/MS analysis; type: ADME, organism-based; design: dose 5 mg/kg, time < 24 hr, route intravenous; settings: in vivo
In short: (§2)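 SD rats (200-250 g), six per time point, given 5 mg/kg as a tail-vein bolus or orally. Blood was taken by cardiac puncture before dosing and at 5, 15, 30, 45 min and 1, 2, 4, 6, 8, 10, 12 and 24 h. Plasma was spun at 4000 g for 15 min at 4 °C and stored at -80 °C. Analysis was LC-MS/MS with multiple-reaction monitoring, followed by noncompartmental analysis.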

[8] = Clearance in Sprague-Dawley rat at 5 mg/kg, po measured upto 24 hrs by LC-MS/MS analysis; type: ADME, organism-based; settings: in vivo; in short: as §2
Daudi = test: Antitumour activity against human Daudi cells xenografted in NOD/SCID mouse assessed as reduction in tumour growth at 10 mg/kg, iv treated on day 1,3 and 5 per week and measured for every 2 days; type: functional; settings: read-out: TGI
In short: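 Daudi cells (107 in 100 µL serum-free RPMI 1640) were injected s.c. into the right flank of 5–6 week female NOD/SCID mice. At 100–200 mm3, mice were randomized six per group. Dosing was 10 mg/kg i.v. or 20 mg/kg p.o. in 8% HP-β-CD on days 1, 3 and 5 each week. Tumors were measured by caliper every 2 days, with TV = length × width² × 0.5.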

[9] = Toxicity in NOD/SCID mouse xenografted with human Daudi cells assessed as organ damage at 20 mg/kg, po treated on day 1,3 and 5 per week and measured for every 2 days by H and E staining based assay; type: organism-based; settings: in vivo, 48 h
In short: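 Female NOD/SCID mice (5–6 weeks) bearing s.c. Daudi xenografts, six per group. Dosing was 10 mg/kg i.v. or 20 mg/kg p.o. in 8% HP-β-CD on days 1, 3 and 5 weekly. Behaviour was observed, and organ tissues were collected at sacrifice for H&E staining.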

Histone deacetylase 4, sequence (P56524 whole entry): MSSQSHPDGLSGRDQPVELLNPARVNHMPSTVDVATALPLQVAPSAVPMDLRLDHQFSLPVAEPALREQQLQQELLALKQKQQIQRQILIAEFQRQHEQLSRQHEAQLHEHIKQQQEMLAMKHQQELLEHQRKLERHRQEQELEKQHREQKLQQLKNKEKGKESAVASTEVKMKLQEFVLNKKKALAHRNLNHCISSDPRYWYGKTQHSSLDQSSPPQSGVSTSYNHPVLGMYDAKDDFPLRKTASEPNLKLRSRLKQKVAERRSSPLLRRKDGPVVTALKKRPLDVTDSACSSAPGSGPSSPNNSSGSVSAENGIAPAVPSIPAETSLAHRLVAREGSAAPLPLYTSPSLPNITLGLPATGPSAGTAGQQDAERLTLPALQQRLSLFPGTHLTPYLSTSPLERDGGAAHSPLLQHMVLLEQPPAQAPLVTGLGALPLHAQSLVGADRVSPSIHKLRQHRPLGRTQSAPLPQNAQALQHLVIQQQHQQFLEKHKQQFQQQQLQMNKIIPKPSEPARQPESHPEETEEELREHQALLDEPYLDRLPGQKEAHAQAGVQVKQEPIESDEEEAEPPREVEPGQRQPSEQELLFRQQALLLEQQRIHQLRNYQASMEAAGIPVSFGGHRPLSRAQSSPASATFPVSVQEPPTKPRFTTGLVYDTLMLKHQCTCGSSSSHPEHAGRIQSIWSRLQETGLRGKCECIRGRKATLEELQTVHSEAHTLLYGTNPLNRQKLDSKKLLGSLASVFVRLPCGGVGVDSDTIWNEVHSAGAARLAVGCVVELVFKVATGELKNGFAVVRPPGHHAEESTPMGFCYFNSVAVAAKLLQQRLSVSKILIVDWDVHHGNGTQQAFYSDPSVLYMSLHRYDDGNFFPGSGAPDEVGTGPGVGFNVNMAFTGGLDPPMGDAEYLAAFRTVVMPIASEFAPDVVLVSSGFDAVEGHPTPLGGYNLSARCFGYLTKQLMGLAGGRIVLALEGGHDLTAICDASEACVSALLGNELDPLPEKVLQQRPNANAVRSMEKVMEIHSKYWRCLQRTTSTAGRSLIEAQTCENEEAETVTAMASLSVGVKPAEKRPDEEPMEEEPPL
Histone deacetylase 11, sequence (Q96DB2 whole entry): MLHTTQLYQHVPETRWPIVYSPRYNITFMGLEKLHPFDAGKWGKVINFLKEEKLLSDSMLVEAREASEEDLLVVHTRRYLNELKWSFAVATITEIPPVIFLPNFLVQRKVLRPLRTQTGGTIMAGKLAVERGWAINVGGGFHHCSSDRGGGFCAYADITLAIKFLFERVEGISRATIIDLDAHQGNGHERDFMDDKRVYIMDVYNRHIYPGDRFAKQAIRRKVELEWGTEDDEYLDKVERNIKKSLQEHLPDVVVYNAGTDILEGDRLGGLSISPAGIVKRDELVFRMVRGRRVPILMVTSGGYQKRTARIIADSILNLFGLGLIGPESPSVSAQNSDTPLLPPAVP
Histone deacetylase 2, sequence (Q92769 whole entry): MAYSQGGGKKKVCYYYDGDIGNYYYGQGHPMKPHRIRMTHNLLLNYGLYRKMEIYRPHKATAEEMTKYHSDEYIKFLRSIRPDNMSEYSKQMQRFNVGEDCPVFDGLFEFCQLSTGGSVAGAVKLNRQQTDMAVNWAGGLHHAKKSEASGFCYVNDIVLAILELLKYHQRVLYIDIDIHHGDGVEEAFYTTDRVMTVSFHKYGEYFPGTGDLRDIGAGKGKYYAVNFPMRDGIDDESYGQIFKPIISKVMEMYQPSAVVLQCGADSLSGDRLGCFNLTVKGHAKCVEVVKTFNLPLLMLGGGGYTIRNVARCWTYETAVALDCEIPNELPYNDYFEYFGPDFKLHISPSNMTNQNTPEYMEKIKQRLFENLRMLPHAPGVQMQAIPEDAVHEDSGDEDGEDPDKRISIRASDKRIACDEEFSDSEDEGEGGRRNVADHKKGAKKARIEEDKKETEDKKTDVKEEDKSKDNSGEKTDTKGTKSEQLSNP

Cc1ccc(CN2CCC(c3noc(CN(C)c4ncc(C(=O)NO)cn4)n3)CC2)cc1
IC50 (Histone deacetylase 2): 3.6 nM
IC50 (Histone deacetylase 4): 473 nM
IC50 (Histone deacetylase 11): > 10000 nM
IC50 (SK-OV-3): 20.5 nM
IC50 (HepG2): 13 nM
IC50 (RPMI-8226): 15.6 nM
Activity (JeKo-1 [1]): 66.88%
Activity (JeKo-1 [2]): 10.77%
Activity (JeKo-1 [3]): 2.24%
Activity (JeKo-1 [4]): 0.39%
viability at 0.1 µM (JeKo-1 [5]): 54.3%
viability at 1 µM (JeKo-1 [6]): 26.9%
AUC(0-t) at 24 h [7]: 433 ng·h/mL
CL/F [8]: 372 mL/min/kg
inhibition in vivo at 10 mg/kg (Daudi): 46.1%
Activity [9]: Non-Toxic
